According to ChEMBL document CHEMBL1145518, “Potent immune-modulating and anticancer effects of NKT cell stimulatory glycolipids” (2007):
Active and inactive are the calls of the source. No cut-off for these calls is given here.

Key:
Mus musculus [1] = experiment: Activation of NKT cells in BALB/c mouse at 2 ug, iv after 72 hrs by flow cytometry; type: functional, organism-based
Outline: (§1)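 BALB/c mice (n = 4/group) were given 100 μl of glycolipid at 20 μg/ml in saline i.v., or 100 μl of 1% DMSO. Spleens were harvested after 72 h and splenocyte subsets counted by flow cytometry: mature DCs as CD11c+/CD80+/CD86+, activated NK as U5A2-13Ag+/CD3−/CD69+, activated NKT as U5A2-13Ag+/CD3+/CD69+. Assays were run in duplicate, mean ± SD.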

[2] = Induction of IL3 secretion in human CD161+ CD3+ NKT cells at 10 ug/ml after 18 hrs relative to basal level; type: functional
Outline: (§2)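 Human Vα24i NKT cell lines were expanded for 10 days on irradiated (3,000 rad) autologous immature DCs with 10 units/ml IL-2. The cells (1 × 10^5) were cocultured with 5 × 10^4 irradiated immature CD14+ DCs plus glycolipid at 10 μg/ml. Supernatants were collected at 18 h and read on a 22-plex Luminex bead panel. Triplicates, mean ± SD.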

[3] = Induction of GM-CSF secretion in human CD161+ CD3+ NKT cells at 10 ug/ml after 18 hrs relative to basal level; type: functional; outline: as §2
[4] = Induction of IL8 secretion in human CD161+ CD3+ NKT cells at 10 ug/ml after 18 hrs relative to basal level; type: functional; outline: as §2
[5] = Induction of MCP1 secretion in human CD161+ CD3+ NKT cells at 10 ug/ml after 18 hrs relative to basal level; type: functional; outline: as §2
Mus musculus [6] = experiment: Induction of IL3 secretion in BALB/c mouse serum at 2 ug, iv after 2 hrs relative to control; type: functional
Outline: (§3)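 BALB/c mice received an i.v. injection of 100 μl of glycolipid diluted to 20 μg/ml in saline from DMSO stock, with 1% DMSO as vehicle. Serum cytokines/chemokines were measured at 2 and 18 h after injection.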

4T1 = experiment: Antitumor activity in mouse 4T1 cells xenografted BALB/c mouse assessed as suppression of tumor growth at 2 ug, iv; type: functional, cell-based
Outline: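 BALB/c mice (n = 6) were inoculated s.c. with 4T1 breast cancer cells. From day 3 they were treated i.v. with glycolipid or vehicle twice weekly for 4 weeks. Tumor volume was recorded every 3 days for 1 month, and survival was monitored up to 54 days.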

Mus musculus [7] = experiment: Induction of MCP1 secretion in BALB/c mouse serum at 2 ug, iv after 2 hrs relative to control; type: functional; outline: as §3
Mus musculus [8] = experiment: Induction of IL12p70 secretion in BALB/c mouse serum at 2 ug, iv after 18 hrs relative to control; type: functional; outline: as §3
[9] = Induction of IL6 secretion in human CD161+ CD3+ NKT cells at 10 ug/ml after 18 hrs relative to basal level; type: functional; outline: as §2
Mus musculus [10] = experiment: Induction of IL13 secretion in BALB/c mouse serum at 2 ug, iv after 2 hrs relative to control; type: functional; outline: as §3
Mus musculus [11] = experiment: Induction of MIPbeta secretion in BALB/c mouse serum at 2 ug, iv after 2 hrs relative to control; type: functional; outline: as §3
[12] = Induction of IL12p70 secretion in human CD161+ CD3+ NKT cells at 10 ug/ml after 18 hrs relative to basal level; type: functional; outline: as §2
[13] = Induction of IL13 secretion in human CD161+ CD3+ NKT cells at 10 ug/ml after 18 hrs relative to basal level; type: functional; outline: as §2
Mus musculus [14] = experiment: Induction of IL2 secretion in BALB/c mouse serum at 2 ug, iv after 2 hrs relative to control; type: functional; outline: as §3
[15] = Induction of IL2 secretion in human CD161+ CD3+ NKT cells at 10 ug/ml after 18 hrs relative to basal level; type: functional; outline: as §2
Mus musculus [16] = experiment: Induction of RANTES secretion in BALB/c mouse serum at 2 ug, iv after 2 hrs relative to control; type: functional; outline: as §3
[17] = Induction of IFN-gamma secretion in human CD161+ CD3+ NKT cells at 10 ug/ml after 18 hrs relative to basal level; type: functional; outline: as §2
[18] = Induction of IL10 secretion in human CD161+ CD3+ NKT cells at 10 ug/ml after 18 hrs relative to basal level; type: functional; outline: as §2
Mus musculus [19] = experiment: Induction of GM-CSF secretion in BALB/c mouse serum at 2 ug, iv after 2 hrs relative to control; type: functional; outline: as §3
[20] = Induction of IL4 secretion in human CD161+ CD3+ NKT cells at 10 ug/ml after 18 hrs relative to basal level; type: functional; outline: as §2
Mus musculus [21] = experiment: Induction of IL10 secretion in BALB/c mouse serum at 2 ug, iv after 18 hrs relative to control; type: functional; outline: as §3
Mus musculus [22] = experiment: Induction of KC secretion in BALB/c mouse serum at 2 ug, iv after 2 hrs relative to control; type: functional; outline: as §3
[23] = Induction of TNFalpha secretion in human CD161+ CD3+ NKT cells at 10 ug/ml after 18 hrs relative to basal level; type: functional; outline: as §2
NKT = experiment: Stimulation of cell expansion of human invariant CD161+/ Valpha24+/ CD56+/ CD3+ NKT cells by flow cytometry method; type: functional, cell-based
Outline: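 CD56+ NK/NKT mixtures (2 × 10^6) were isolated from human leukopaks with anti-CD56 microbeads. They were cocultured with 4 × 10^5 autologous immature CD14+ DCs pulsed with glycolipid at 3 μg/ml, or with 0.3% DMSO, on day 2 for 18 h. Suspension cells were then transferred and kept in 100 units/ml IL-2 with fresh medium every 3 days. On day 9, CD161+/Vα24TCR+ cells were gated by flow cytometry and total Vα24i NKT cells counted. Triplicates, mean ± SD.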

Mus musculus [24] = experiment: Activation of natural killer cells in BALB/c mouse at 2 ug, iv after 72 hrs by flow cytometry; type: functional, organism-based; outline: as §1
Mus musculus [25] = experiment: Increase in CD8/CD4 T cell ratio in BALB/c mouse at 2 ug, iv after 72 hrs by flow cytometry; type: functional, organism-based
Mus musculus [26] = experiment: Induction of IL1-beta secretion in BALB/c mouse serum at 2 ug, iv after 18 hrs relative to control; type: functional; outline: as §3
[27] = Induction of IL15 secretion in human CD161+ CD3+ NKT cells at 10 ug/ml after 18 hrs relative to basal level; type: functional; outline: as §2
[28] = Induction of MIPalpha secretion in human CD161+ CD3+ NKT cells at 10 ug/ml after 18 hrs relative to basal level; type: functional; outline: as §2
Mus musculus [29] = experiment: Activation of dendritic cells in BALB/c mouse at 2 ug, iv after 72 hrs by flow cytometry; type: functional, organism-based; outline: as §1
Mus musculus [30] = experiment: Induction of IL6 secretion in BALB/c mouse serum at 2 ug, iv after 2 hrs relative to control; type: functional; outline: as §3
TC1 = experiment: Antitumor activity in TC1 cells xenografted C57BL/6 mouse assessed as suppression of tumor growth at 2 ug, iv; type: functional, cell-based
Outline: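 C57BL/6 mice (n = 5/group) were inoculated i.v. with TC-1 lung cancer cells. They were then treated i.v. with 2 μg glycolipid per mouse, or 100 μl of 1% DMSO, twice weekly for 4 weeks. Kaplan–Meier survival and body weight were followed, with tumor-free mice as an additional control.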

[31] = Induction of IL12p40 secretion in human CD161+ CD3+ NKT cells at 10 ug/ml after 18 hrs relative to basal level; type: functional; outline: as §2
Mus musculus [32] = experiment: Activation of B cells in BALB/c mouse at 2 ug, iv after 72 hrs by flow cytometry; type: functional, organism-based
Mus musculus [33] = experiment: Induction of TNFalpha secretion in BALB/c mouse serum at 2 ug, iv after 18 hrs relative to control; type: functional; outline: as §3
[34] = Induction of RANTES secretion in human CD161+ CD3+ NKT cells at 10 ug/ml after 18 hrs relative to basal level; type: functional; outline: as §2
Mus musculus [35] = experiment: Induction of IL4 secretion in BALB/c mouse serum at 2 ug, iv after 2 hrs relative to control; type: functional; outline: as §3
Mus musculus [36] = experiment: Induction of IL12p40 secretion in BALB/c mouse serum at 2 ug, iv after 18 hrs relative to control; type: functional; outline: as §3
Mus musculus [37] = experiment: Induction of IFN-gamma secretion in BALB/c mouse serum at 2 ug, iv after 18 hrs relative to control; type: functional; outline: as §3

Row | Compound | Activity (Mus musculus [1]) | Activity [2] | Activity [3] | Activity [4] | Activity [5] | Activity (Mus musculus [6]) | Activity (Mus musculus [7]) | Activity (Mus musculus [8]) | Activity [9] | Activity (Mus musculus [10]) | Activity (Mus musculus [11]) | Activity [12] | Activity [13] | Activity (Mus musculus [14]) | Activity [15] | Activity (Mus musculus [16]) | Activity [17] | Activity [18] | Activity (Mus musculus [19]) | Activity [20] | further results
1 | CCCCCCCCCCCCCC[C@@H](O)[C@@H](O)[C@H](CO[C@H]1O[C@H](CO)[C@H](O)[C@H](O)[C@H]1O)NC(=O)CCCCCCCCCCc1ccccc1 | Active | 2.5 | 5.4 | 1.8 | 0.6 | 1.9 | 23.6 | 1.6 | 2.1 | 7.7 | 5.1 | 3 | 1.6 | 50.5 | 3.9 | 2.2 | 6.2 | 1.8 | 2.7 | 1.9 | Activity (4T1): Active; Activity (Mus musculus [21]): 1.3; Activity (Mus musculus [22]): 6.9; Activity [23]: 7.4; Activity (NKT): Active; Activity (Mus musculus [24]): Active; Activity (Mus musculus [25]): Active; Activity (Mus musculus [26]): 3.4; Activity [27]: 2.7; Activity [28]: 3.4; Activity (Mus musculus [29]): Active; Activity (Mus musculus [30]): 5.8; Activity (TC1): Active; Activity [31]: 2.1; Activity (Mus musculus [32]): Active; Activity (Mus musculus [33]): 45.6; Activity [34]: 1.6; Activity (Mus musculus [35]): 49.6; Activity (Mus musculus [36]): 2.4; Activity (Mus musculus [37]): 166.1
2 | CCCCCCCCCCCCCCCCCCCCCCCCCC(=O)N[C@@H](CO[C@H]1O[C@H](CO)[C@H](O)[C@H](OS(=O)(=O)[O-])[C@H]1O)[C@H](O)[C@H](O)CCCCCCCCCCCCCC.[Na+] | Active | 3.3 | 6.6 | 2.2 | 1.4 | 1.8 | 14.8 | 1.4 | 2.7 | 2.4 | 2.5 | 2.8 | 1.6 | 22 | 2.4 | 1.6 | 3.3 | 2.5 | 7.3 | 2.7 | Activity (Mus musculus [21]): 2.4; Activity (Mus musculus [22]): 16.4; Activity [23]: 8.4; Activity (NKT): Active; Activity (Mus musculus [24]): Active; Activity (Mus musculus [26]): 3.2; Activity [27]: 2.3; Activity [28]: 3.4; Activity (Mus musculus [29]): Active; Activity (Mus musculus [30]): 2.2; Activity [31]: 2; Activity (Mus musculus [32]): Active; Activity (Mus musculus [33]): 36.3; Activity [34]: 1.6; Activity (Mus musculus [35]): 42.9; Activity (Mus musculus [36]): 2.1; Activity (Mus musculus [37]): 160.8
